Reference: ChEMBL document CHEMBL1156233, “Synthesis and anti-HIV activity of alkylated quinoline 2,4-diols” (Bioorg Med Chem, 2010)

How the values were obtained:
[1] = system: Human immunodeficiency virus 1; assay: Antiviral activity against Human immunodeficiency virus 1 NL4.3 infected human CEM cells expressing GFP at 21.20 uM measured up to 8 days postinfection by p24 antigen capture ELISA; format: functional; settings: Human immunodeficiency virus 1, NL4.3, CCRF-CEM, 192 h
Summary of the method: (§1)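 CD4+ T-lymphoblastoid CEM-GFP cells were infected with HIV-1 NL4-3 at MOI 0.05, following the lab's published protocol. Cells were then exposed to each compound at a concentration found non-cytotoxic by MTT and kept up to 8 days post infection. Virus was read out by p24 antigen-capture ELISA. IC50 is the concentration giving 50% protection of cells from virus (n = 3).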

[2] = system: Human immunodeficiency virus 1; assay: Antiviral activity against Human immunodeficiency virus 1 NL4.3 infected human CEM cells expressing GFP measured up to 8 days postinfection by p24 antigen capture ELISA; format: functional, organism-based; settings: Human immunodeficiency virus 1, NL4.3, CCRF-CEM, 192 h; summary of the method: as §1
[3] = Cytotoxicity against human CEM cells expressing GFP after 48 to 72 hrs by MTT assay; format: cell-based; settings: CEM cells expressing GFP (CCRF-CEM)
Summary of the method: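 MTT cell-viability kit used per the manufacturer's protocol. CEM-GFP cells were seeded at 2 × 10⁴ cells/well and given compound at a range of concentrations, with untreated wells as controls. Formazan was solubilized and read at 540 nm. CC50 is the concentration reducing cell proliferation by 50% (n = 3).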

[4] = system: Human immunodeficiency virus 1; assay: Antiviral activity against Human immunodeficiency virus 1 NL4.3 infected human CEM cells expressing GFP at 27.42 uM measured up to 8 days postinfection by p24 antigen capture ELISA; format: functional; settings: Human immunodeficiency virus 1, NL4.3, CCRF-CEM, 192 h; summary of the method: as §1
[5] = Therapeutic index, ratio of CC50 for human CEM cells expressing GFP to IC50 for Human immunodeficiency virus 1 NL4.3; format: cell-based, CCRF-CEM; settings: read-out: Ratio CC50/IC50
[6] = system: Human immunodeficiency virus 1; assay: Antiviral activity against Human immunodeficiency virus 1 NL4.3 infected human CEM cells expressing GFP at 35.17 uM measured day 8 on post infection by p24 antigen capture ELISA; format: functional; settings: Human immunodeficiency virus 1, NL4.3, CCRF-CEM, 192 h; summary of the method: as §1
[7] = system: Human immunodeficiency virus 1; assay: Antiviral activity against Human immunodeficiency virus 1 NL4.3 infected human CEM cells expressing GFP at 30.56 uM measured up to 8 days postinfection by p24 antigen capture ELISA; format: functional; settings: Human immunodeficiency virus 1, NL4.3, CCRF-CEM, 192 h; summary of the method: as §1
[8] = system: Human immunodeficiency virus 1; assay: Antiviral activity against Human immunodeficiency virus 1 NL4.3 infected human CEM cells expressing GFP at 43.29 uM measured up to 8 days postinfection by p24 antigen capture ELISA; format: functional; settings: Human immunodeficiency virus 1, NL4.3, CCRF-CEM, 192 h; summary of the method: as §1
[9] = system: Human immunodeficiency virus 1; assay: Antiviral activity against Human immunodeficiency virus 1 NL4.3 infected human CEM cells expressing GFP at 14.98 uM measured up to 8 days postinfection by p24 antigen capture ELISA; format: functional; settings: Human immunodeficiency virus 1, NL4.3, CCRF-CEM, 192 h; summary of the method: as §1
[10] = system: Human immunodeficiency virus 1; assay: Antiviral activity against Human immunodeficiency virus 1 NL4.3 infected human CEM cells expressing GFP at 8.41 uM measured up to 8 days postinfection by p24 antigen capture ELISA; format: functional; settings: Human immunodeficiency virus 1, NL4.3, CCRF-CEM, 192 h; summary of the method: as §1
[11] = system: Human immunodeficiency virus 1; assay: Antiviral activity against Human immunodeficiency virus 1 NL4.3 infected human CEM cells expressing GFP at 1.84 uM measured up to 8 days postinfection by p24 antigen capture ELISA; format: functional; settings: Human immunodeficiency virus 1, NL4.3, CCRF-CEM, 192 h; summary of the method: as §1
[12] = system: Human immunodeficiency virus 1; assay: Antiviral activity against Human immunodeficiency virus 1 NL4.3 infected human CEM cells expressing GFP at 1.68 uM measured up to 8 days postinfection by p24 antigen capture ELISA; format: functional; settings: Human immunodeficiency virus 1, NL4.3, CCRF-CEM, 192 h; summary of the method: as §1
[13] = system: Human immunodeficiency virus 1; assay: Antiviral activity against Human immunodeficiency virus 1 NL4.3 infected human CEM cells expressing GFP at 65.93 uM measured up to 8 days postinfection by p24 antigen capture ELISA; format: functional; settings: Human immunodeficiency virus 1, NL4.3, CCRF-CEM, 192 h; summary of the method: as §1
[14] = system: Human immunodeficiency virus 1; assay: Antiviral activity against Human immunodeficiency virus 1 NL4.3 infected human CEM cells expressing GFP at 59.80 uM measured up to 8 days postinfection by p24 antigen capture ELISA; format: functional; settings: Human immunodeficiency virus 1, NL4.3, CCRF-CEM, 192 h; summary of the method: as §1
[15] = system: Human immunodeficiency virus 1; assay: Antiviral activity against Human immunodeficiency virus 1 NL4.3 infected human CEM cells expressing GFP at 12.30 uM measured up to 8 days postinfection by p24 antigen capture ELISA; format: functional; settings: Human immunodeficiency virus 1, NL4.3, CCRF-CEM, 192 h; summary of the method: as §1
[16] = system: Human immunodeficiency virus 1; assay: Antiviral activity against Human immunodeficiency virus 1 NL4.3 infected human CEM cells expressing GFP at 18.58 uM measured up to 8 days postinfection by p24 antigen capture ELISA; format: functional; settings: Human immunodeficiency virus 1, NL4.3, CCRF-CEM, 192 h; summary of the method: as §1
[17] = system: Human immunodeficiency virus 1; assay: Antiviral activity against Human immunodeficiency virus 1 NL4.3 infected human CEM cells expressing GFP at 19.60 uM measured up to 8 days postinfection by p24 antigen capture ELISA; format: functional; settings: Human immunodeficiency virus 1, NL4.3, CCRF-CEM, 192 h; summary of the method: as §1
[18] = system: Human immunodeficiency virus 1; assay: Antiviral activity against Human immunodeficiency virus 1 NL4.3 infected human CEM cells expressing GFP at 1.59 uM measured up to 8 days postinfection by p24 antigen capture ELISA; format: functional; settings: Human immunodeficiency virus 1, NL4.3, CCRF-CEM, 192 h; summary of the method: as §1
[19] = system: Human immunodeficiency virus 1; assay: Antiviral activity against Human immunodeficiency virus 1 NL4.3 infected human CEM cells expressing GFP at 23.36 uM measured up to 8 days postinfection by p24 antigen capture ELISA; format: functional; settings: Human immunodeficiency virus 1, NL4.3, CCRF-CEM, 192 h; summary of the method: as §1
[20] = system: Human immunodeficiency virus 1; assay: Antiviral activity against Human immunodeficiency virus 1 NL4.3 infected human CEM cells expressing GFP at 22.30 uM measured up to 8 days postinfection by p24 antigen capture ELISA; format: functional; settings: Human immunodeficiency virus 1, NL4.3, CCRF-CEM, 192 h; summary of the method: as §1
[21] = system: Human immunodeficiency virus 1; assay: Antiviral activity against Human immunodeficiency virus 1 NL4.3 infected human CEM cells expressing GFP at 16.73 uM measured up to 8 days postinfection by p24 antigen capture ELISA; format: functional; settings: Human immunodeficiency virus 1, NL4.3, CCRF-CEM, 192 h; summary of the method: as §1
[22] = system: Human immunodeficiency virus 1; assay: Antiviral activity against Human immunodeficiency virus 1 NL4.3 infected human CEM cells expressing GFP at 31.12 uM measured up to 8 days postinfection by p24 antigen capture ELISA; format: functional; settings: Human immunodeficiency virus 1, NL4.3, CCRF-CEM, 192 h; summary of the method: as §1
[23] = Solubility of the compound; format: physicochemical
[24] = system: Human immunodeficiency virus 1; assay: Antiviral activity against Human immunodeficiency virus 1 NL4.3 infected human CEM cells expressing GFP at 24.48 uM measured up to 8 days postinfection by p24 antigen capture ELISA; format: functional; settings: Human immunodeficiency virus 1, NL4.3, CCRF-CEM, 192 h; summary of the method: as §1
[25] = system: Human immunodeficiency virus 1; assay: Antiviral activity against Human immunodeficiency virus 1 NL4.3 infected human CEM cells expressing GFP at […] uM measured up to 8 days postinfection by p24 antigen capture ELISA; format: functional; settings: Human immunodeficiency virus 1, NL4.3, CCRF-CEM, 192 h
[26] = system: Human immunodeficiency virus 1; assay: Antiviral activity against Human immunodeficiency virus 1 NL4.3 infected human CEM cells expressing GFP at 20.20 uM measured up to 8 days postinfection by p24 antigen capture ELISA; format: functional; settings: Human immunodeficiency virus 1, NL4.3, CCRF-CEM, 192 h; summary of the method: as §1
[27] = system: Human immunodeficiency virus 1; assay: Antiviral activity against Human immunodeficiency virus 1 NL4.3 infected human CEM cells expressing GFP at 23.51 uM measured up to 8 days postinfection by p24 antigen capture ELISA; format: functional; settings: Human immunodeficiency virus 1, NL4.3, CCRF-CEM, 192 h; summary of the method: as §1
[28] = system: Human immunodeficiency virus 1; assay: Antiviral activity against Human immunodeficiency virus 1 NL4.3 infected human CEM cells expressing GFP at 4.98 uM measured up to 8 days postinfection by p24 antigen capture ELISA; format: functional; settings: Human immunodeficiency virus 1, NL4.3, CCRF-CEM, 192 h
Summary of the method: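 Human CD4+ T-cell line CEM-GFP infected with HIV-1 NL4.3 at MOI 0.05, then incubated with compound at a non-cytotoxic concentration (chosen from a prior MTT viability assay in CEM-GFP) for up to 8 days post-infection. Protection is read by p24 antigen capture ELISA, n = 3.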

SMILES | IC50 [2] [µM] | CC50 [3] [µM] | selectivity ratio [5] | other results
C=CCOc1cc(OCCC=C(C)C)c2ccccc2n1 |  |  |  | inhibition at 21.2 µM [1]: 16%
C#CCOc1cc(OCC=C(C)C)nc2ccccc12 |  |  |  | inhibition at 14.98 µM [9]: 2.56%
C=CCOc1cc(OCCC(C)C)c2ccccc2n1 |  |  |  | inhibition at 1.84 µM [11]: 23%
CC(C)=CCOc1cc(OCCC(C)C)c2ccccc2n1 |  |  |  | inhibition at 1.68 µM [12]: 31.2%
CC(C)=CCCOc1cc(OCCC=C(C)C)c2ccccc2n1 |  |  |  | inhibition at 12.3 µM [15]: 32.7%
C#CCOc1cc(OCCC(C)C)nc2ccccc12 |  |  |  | inhibition at 18.58 µM [16]: 56.4%
C#CCOc1cc(OCCCC)nc2ccccc12 |  |  |  | inhibition at 19.6 µM [17]: 56.4%
CC(C)=CCCOc1cc(OCCC(C)C)c2ccccc2n1 |  |  |  | inhibition at 1.59 µM [18]: 15%
CC(C)CCOc1cc(OCc2ccccc2)nc2ccccc12 |  |  |  | inhibition at 23.36 µM [19]: 47%
C=CCOc1cc(OCC=C(C)C)c2ccccc2n1 |  |  |  | inhibition at 22.3 µM [20]: 35%
C#CCOc1cc(OCC=C)nc2ccccc12 |  |  |  | inhibition at 16.73 µM [21]: 16.1%
C=CCC1(CC=C)C(=O)Nc2ccccc2C1=O |  |  |  | inhibition at 31.12 µM [22]: 44.3%
CCCCC1(CCCC)C(=O)Nc2ccccc2C1=O |  |  |  | solubility [23]: Insoluble
CC(C)Oc1c(C(C)C)c(O)nc2ccccc12 |  |  |  | solubility [23]: Insoluble
CCCCCCCCOc1cc(OCCCCCCCC)c2ccccc2n1 |  |  |  | solubility [23]: Insoluble
CCCC1(CCC)C(=O)Nc2ccccc2C1=O | 16.7 | 113 | 6.78 | inhibition at 24.48 µM [24]: 74.7%
Cc1cn([C@H]2C[C@H](N=[N+]=[N-])[C@@H](CO)O2)c(=O)[nH]c1=O [ZIDOVUDINE] | 1.04 |  |  | inhibition at 4.98 µM [28]: 89.8%

Continued, in another order:

IC50 [2] [µM] | SMILES | CC50 [3] [µM] | selectivity ratio [5] | other results
11.6 | C#CCOc1c(CC#C)c(O)nc2ccccc12 | 147 | 12.7 | inhibition at 27.42 µM [4]: 92.4%
19.3 | C#CCOc1cc(O)nc2ccccc12 | 103 | 5.3 | inhibition at 35.17 µM [6]: 65.1%
8.95 | CC(C)=CCOc1cc(O)nc2ccccc12 | 77.4 | 8.64 | inhibition at 30.56 µM [7]: 95.5%
3.89 | CC(C)CCOc1cc(O)nc2ccccc12 | 115 | 29.5 | inhibition at 43.29 µM [8]: 76.7%
2.35 | CC(C)=CCC1(CC=C(C)C)C(=O)Nc2ccccc2C1=O | 62.6 | 26.6 | inhibition at 8.41 µM [10]: 96%
34.4 | CCCCOc1c(CCCC)c(O)nc2ccccc12 | 192 | 5.56 | inhibition at 65.93 µM [13]: 81%
34.9 | CC(C)CCOc1c(CCC(C)C)c(O)nc2ccccc12 | 160 | 4.59 | inhibition at 59.8 µM [14]: 88.6%
3.23 | CC(C)=CCCC1(CCC=C(C)C)C(=O)Nc2ccccc2C1=O | 67.4 | 20.9 | inhibition at 12.3 µM [15]: 82%
8.76 | CC(C)=CCCOc1c(CCC=C(C)C)c(O)nc2ccccc12 | 103 | 11.8 | inhibition at 23.07 µM [25]: 68.3%
3.8 | CC(C)=CCOc1c(CC=C(C)C)c(O)nc2ccccc12 | 71.2 | 18.7 | inhibition at 20.2 µM [26]: 87.5%
2.99 | C=CC(C)(C)C1(CC=C(C)C)C(=O)Nc2ccccc2C1=O (stereo not given) [BUCHAPINE] | 55.9 | 18.7 | inhibition at 23.51 µM [27]: 80.1%
